The text below walks through data of the EternaBench riboswitch data.

In the series the test system is MS2 coat protein. Description: apparent Kd, MS2 coat protein; higher = weaker binding; RNA-MaP array; FMN 200 µM where present. Summed up: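 The titrant was SNAP-549-labelled MS2 coat protein, run from 0.7 or 1.5 nM in doubling steps to 3 µM. It was applied to designs transcribed by stalled E. coli RNA polymerase on Illumina sequencing-chip clusters, without ligand first and then with constant ligand, in 100 mM Tris-HCl pH 7.5, 80 mM KCl, 4 mM MgCl2, BSA, DTT, yeast tRNA and Tween-20. The apparent Kd is the median of filtered per-cluster binding-curve fits, with green signal normalised to red-channel RNA signal and control-cluster median Fmax.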

The mark [1] stands for this setting: designed as: OFF switch for flavin mononucleotide, no ligand.
The mark [2] stands for this setting: ligand present: flavin mononucleotide, designed as: OFF switch for flavin mononucleotide.
Setting [3] is: designed as: ON switch for flavin mononucleotide, no ligand.
Where [4] appears, read: ligand present: flavin mononucleotide, designed as: ON switch for flavin mononucleotide.

Take “ACAAAUGGAGGAUAUACAUGAGGAUCACCCAUGUAUAUCCUACAUGUGUGAUAAUCAUGUAGAAGGCCAUUUGA”: the “apparent Kd” value is, setting by setting: under setting [1], 14 nM; under setting [2], 12.3 nM.
Take “AGAACGUCAGGAUAUCCAACAACAAGUAAAUAGAGAAGAAGGGAGAAGGGACAUGAGGAUCACCCAUGUAAGAA”: the “apparent Kd” value by setting is: under setting [1], 51.4 nM; under setting [2], 45.9 nM.
Turning to “UAAUCUCAGAUAGGAUAUAUAGGAUAACUUAAGACCUAACAUGAGGAUCACCCAUGUGAUUAUUCGUAGAAGGAUCAUUGAACC”, the “apparent Kd” value is 206 nM under setting [3] and 217 nM under setting [4].
As for “CUCCUCCUGGUCAGGAUAUGAGCUUUAUCGGAUAUUCAGAAGGGACAUGAGGAUCACCCAUGUAACGUCGCUGG”, the “apparent Kd” value by setting is: under setting [1], 14.8 nM; under setting [2], 17.2 nM.
As to “GGAAAUCAUGUAGGAUAUGCAUGGCGAAGCUACGCAGAAGGACAUGAGGAUCACCCAUGUUAGAGCGUCCGAGAAAGGAUGCAA”, the “apparent Kd” value by setting is: under setting [1], 43.2 nM; under setting [2], 250 nM.
The like results for “AGUCGGAGCAGAGGAUAUAUACAUGAGGAUCACCCAUGUAAAUGAAUGAGCUGGAAACAGCAAGUAUAGAAGGCUGCUCCGACA” were, in that order, 15.2 nM and 16 nM.
The like results for “UUCCUCUUUGUGAGGAUAUCGUCCGUUUUUUGUUACGAGAAGGCACAUGAGGAUCACCCAUGUUUUUUGUUUUU” were, in that order, 20.4 nM and 68.3 nM.
Consider “CCGUCACAUGAGGAUCACCCAUGUCAGGAUAUCUAUCAUAGCAUCGAAAGAUGCGGGUAGAGAAGGGACUAUCC”, for which, under setting [2], the “apparent Kd” value amounted to 22.6 nM.
As for “GCAACGCCUGACAUGAGGAUCACCCAUGUUAGAUUGUUAUGUCAGGAUAUUGUCUCGAAACGAGACGAGAAGGGAUAUGUUGCU”, the “apparent Kd” value under setting [3] was found to be 1110 nM and the “apparent Kd” value under setting [4] was 39 nM.
For “CGGCAAGUCACAGGAUAUGGUGAUGUACAUGAGGAUCACCCAUGUCCGUCUUCUCUCACAAGAUGCCAGAAGGGUGACUCCCGG”, in that order: 852 nM and 120 nM.
“CUGUUUUUCGCAGGAUAUGCUCCUCCUUUAUUAGCAGAAGGGCGUUAAACAUGAGGAUCACCCAUGUAUGGUAAUGACAUUUUC”: the “apparent Kd” value is, setting by setting: under setting [1], 33.6 nM; under setting [2], 209 nM.
In the case of “ACACAUGAGGAUCACCCAUGUAGCUGGCGUCUGCGCCAGCCACAGGAUAUACGGCAAAACAAACCGUAGAAGGGUGAUAAACAC”, the “apparent Kd” value by setting is: under setting [3], 80.1 nM; under setting [4], 31.8 nM.
For “GGUGCAUAUGAGAAGGCGAUCAUGAAACAUGAUCGAGGAUAUCAUGUAAACAUGAGGAUCACCCAUGUAUGGGAAAAGUGCAUC”, in that order: 85.4 nM and 10.7 nM.
The like results for “AAUCGAUGAUCAGGAUAUGUGGAGCCUCUAAGCGAUGAGGCGUACAUGAGGAUCACCCAUGUGACACAGAAGGGAUACAUGCGG” were, in that order, 60.7 nM and 8.43 nM.
As for “UAUAACAUGAGGAUCACCCAUGUGGUCGUCGUGGCCCUGUGACAGGAUAUCGGAGUUGGAGCAUACGAGAAGGGUUACGCGGCC”, the “apparent Kd” value under setting [1] worked out at 10.5 nM and the “apparent Kd” value under setting [2] was 12.4 nM.
For “AUUGAUGUUGAGGAUAUGCUUAUAUUUAUACUUGCAGAAGGCGAUACAUGAGGAUCACCCAUGUUCAUGGAAGU”, in that order: 31.3 nM and 33.8 nM.
For the sequence “UUAUUUAUGUAAGGAUAUCGAUUAUAUACACAUCCUACAUGAGGAUCACCCAUGUUUUAUUUUUUCGAGAAGGUACAUUGUCGG”, the “apparent Kd” value under setting [3] stood at 51.7 nM and the “apparent Kd” value under setting [4] stood at 47.4 nM.
For “UGUCGGAGCAGAGGAUAUUACAUGAGGAUCACCCAUGUAUGAACCAAUAGAUGGAAACAGCAAUGUAAGAAGGCUGCUCCGACA”, the “apparent Kd” value is, setting by setting: under setting [1], 95.9 nM; under setting [2], 346 nM.
The like results for “AUCCGGCGUGUAGGAUAUGGAAAAGAUUAGGAUCCAGAAGGACAUGAGGAUCACCCAUGUACAUGUAAACAGUCAUCACCGGAA” were, in that order, 34.1 nM and 49.6 nM.
On to “GUAGCAUACCGAGGAUAUUCAUACGGGAAACCGACAUGAGGAUCACCCAUGUGGCGAAAGCCUUGGGAGAAGGCGGAAUGCUAC”, for which the “apparent Kd” value reads like this: under setting [3], 691 nM; under setting [4], 24.8 nM.
Turning to “ACAUGAGGAUCACCCAUGUUUUUUGGGUACUUUUGUUUCUGCAAGGAUAUGCAUUAUUUAUAUACGCAGAAGGUGCAUUACUUC”, the “apparent Kd” value was 573 nM under setting [1] and 708 nM under setting [2].
For “UGAUCGAGAGAUCUUAGAUUCUGGUAGGAUAUACAUUAUAGAAGAUAUACAUGAGGAUCACCCAUGUAGAAGGACUAGAGUCUA”, in that order: 6.73 nM and 9.72 nM.
Take “GUAGAACAUGAGGAUCACCCAUGUGAAGACGCAUGAGGAUAUAUACGUAAAUAGCAUACGAUAGAAGGCAUGAUAA”: the “apparent Kd” value is 51.8 nM under setting [3] and 26.8 nM under setting [4].
Take “CUAUGACGAAUAGGAUAUUCGAUCAAAAGGAUAGAAGAAGGGUUACAUGAGGAUCACCCAUGUAUGCACAUGAGGAUCCCUUAG”: the “apparent Kd” value was 193 nM under setting [1] and 219 nM under setting [2].
As for “AAUAUAAAGCAGAAGGCCUUAUUACAUGAGGAUCACCCAUGUAAUCGUGGGAGGAUAUGCAUGAUACAAGUACGUUUGGUAGGA”, the “apparent Kd” value was determined as 8.76 nM under setting [3] and 5.22 nM under setting [4].
For “GUUGCACAAGUUAACAUGAGGAUCACCCAUGUCAAAAGACAUGAGGAUAUGGAUCUGAAGAAGAUCCAGAAGGCAUAAUGCUAA”, the “apparent Kd” value by setting is: under setting [3], 796 nM; under setting [4], 117 nM.
For “AAGUUUGUACGAGGAUAUCAGUUGUAUCUAAAUUCAACAUGAGGAUCACCCAUGUUGCAAUGGAGUGAGAAGGCGUGUGGGCAA”, the “apparent Kd” value came to 31.3 nM under setting [3] and 22.8 nM under setting [4].
“UUAUUAUAUGUAGGAUAUGCGUAUUAUUGUUAUGCAGAAGGACAUGAGGAUCACCCAUGUAUAUUAUUGUUAUGUAUUAUAUAU”: the “apparent Kd” value was determined as 30.5 nM under setting [1] and 69.3 nM under setting [2].
With “GGACAUUUACAGAAGGGCAAAUUUUUUAUUGAAUAUUUAGUUCUGUUUUGCAGGAUAUGUUUUACAUGAGGAUCACCCAUGUCC”, the “apparent Kd” value by setting is: under setting [3], 79.9 nM; under setting [4], 30.6 nM.
On to “AUGACAUGCAGAGCGCAACGGCGUACAUGAGGAUCACCCAUGUAGGAUAUACUACACAAAGUGUAGUAGAAGGACAUGCGACUG”, for which the “apparent Kd” value is, setting by setting: under setting [1], 18.6 nM; under setting [2], 21.3 nM.
The like results for “AUCAGCUCGUCAGGAUAUACGUCACUGCGUCAGCAGUGUGGUAAGAUCACAUGAGGAUCACCCAUGUAGAAGGGACCAGCUGAU” were, in that order, 13.4 nM and 229 nM.
Regarding “UCCUACAUGGGAGGAUAUCCUCAUGAGACAUGAGGAUCACCCAUGUAUUAUAAGCCGAAAGGCAAGGAGAAGGCCCAUGUAGGU”, the “apparent Kd” value is, setting by setting: under setting [3], 34.9 nM; under setting [4], 18 nM.
For the sequence “ACCAUUUACUAGUUUUCUAUACAUGAGGAUCACCCAUGUUUUUAGGAUAUCAGCGUGAAACACGCUGAGAAGGAAGAACAAUCG”, the “apparent Kd” value under setting [1] came to 19.1 nM and the “apparent Kd” value under setting [2] is 24.6 nM.
The like results for “AUCAGCUCGUCAGGAUAUACGUCACUGCGUAAGCAGUGUGGUAAGAUCACAUGAGGAUCACCCAUGUAGAAGGGACGAGCUGAU” were, in that order, 12.9 nM and 288 nM.
In the case of “GUGCCUUAUGAGAAGGCGAUCAUGAAACAUGAUCGAGGAUAUCAUGUAAACAUGAGGAUCACCCAUGUAUGGGUAUUAUGGUAC”, the “apparent Kd” value is, setting by setting: under setting [3], 547 nM; under setting [4], 55.5 nM.
For the sequence “CCUUUACAUGAGGAUCACCCAUGUCAGGAUAUCCUGUGGUGUUGUCUCGGGCGACACAUGAGCCAGGAGAAGGGACGAAGGGAA”, the “apparent Kd” value runs as follows: under setting [1], 49 nM; under setting [2], 76.3 nM.
“GUAGCAUGCAGCGAGGAUAUUCAUAUUAAAACAUGAGGAUCACCCAUGUAGGCCAAAAGGCCUUGGGAGAAGGCGCACAUGCUAC”: the “apparent Kd” value reads like this: under setting [3], 777 nM; under setting [4], 43.2 nM.
With “UUUUAACAUGAGGAUCACCCAUGUGAGGAUAUCGAAAUUUAUAUUAAUAUUAAUAAUUCGAGAAGGCACAUUUU”, the “apparent Kd” value amounted to 142 nM under setting [1] and 137 nM under setting [2].
Turning to “AGCCGAAGCGCAGGAUAUACAUGUAUACAUGAGGAUCACCCAUGUAGCAACACGUGGUAGUGAUUGUAGAAGGGUGCUCGGCGC”, the “apparent Kd” value turned out to be 32.8 nM under setting [3] and 30 nM under setting [4].
Take “AAUAAUUAGUAAGGAUAUACUAGUGAUUAGCUUGUAGAAGGUACAGUCUUAUGUAUAACAAAUUAACAUGAGGAUCACCCAUGU”: the “apparent Kd” value by setting is: under setting [3], 8.8 nM; under setting [4], 8.1 nM.
Consider “AUCAACCAGGCAGGAUAUCAAUGUGGCCUCAUCGUACACCCUCGCAACAUGAGGAUCACCCAUGUUGAGAAGGGCCAAUUAAGA”, for which the “apparent Kd” value amounted to 10.1 nM under setting [1] and 6.02 nM under setting [2].
Take “CGAUAAUAUAGUUAUCCGUAACGGACAUGAGGAUCACCCAUGUAGGAUAUGUUACUCAACGAGUAACAGAAGGACAUGAGUCUU”: the “apparent Kd” value is, setting by setting: under setting [1], 14.8 nM; under setting [2], 109 nM.
Regarding “UGGAGAAAUCAAGGAUAUGCUACCGUUUCGGUAGCAGAAGGUGAUCACAUGAGGAUCACCCAUGUAUGCAUGCGUGAGCGUGCU”, the “apparent Kd” value amounted to 46.4 nM under setting [3] and 289 nM under setting [4].
“CGCUGGAACACAGGAUAUCGCACAUGCCUGAUCCAGUUAAUAUCACAUGAGGAUCACCCAUGUGGUGAGAAGGGUGUCAAGUUU”: the “apparent Kd” value is 27.1 nM under setting [1] and 47.2 nM under setting [2].
The like results for “CCUGCACAUGAGGAUCACCCAUGUUAGGAUAUAUUUGACCGUGGAAUUACCAUUGGAAGUAGAAGGAACAUGUA” were, in that order, 16.1 nM and 18 nM.
Consider “GUGGUGCUAAAGAAGCACAUGAGGAUCACCCAUGUGCCGACACAGGAUAUCGACCGCGUUGGCGUCGAGAAGGGUGAGCCUACU”, for which the “apparent Kd” value is, setting by setting: under setting [3], 63.4 nM; under setting [4], 34.4 nM.
For “GUCACGUAAGGAUAUCAUUAGUUGGACAUGAGGAUCACCCAUGUGAGACUAACUCCGGCGUGAGAAGGUGCGUUAA”, the “apparent Kd” value runs as follows: under setting [1], 13.4 nM; under setting [2], 16.7 nM.
The like results for “UGAGAUCGGGCAGGAUAUCGACAUGAGGAUCACCCAUGUGGGUUAUACUUCCCGCAUGGCUGUGGCGAGAAGGGCCCGGACCAU” were, in that order, 395 nM and 83.1 nM.
